Data taken from ChEMBL document CHEMBL3526049 (Drug Metab Dispos, 2012).

Key:
Assay type in all cases: ADME, organism-based
[1] = Half life in wild-type Sprague-Dawley rat at 20 mg/kg, po by LC-MS/MS analysis; parameters: dose 20 mg/kg, route oral; settings: in vivo
How it was run: (§1)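 Male Sprague-Dawley knockout rats or wild-type rats matched for age and weight, with femoral artery and vein cannulas. Crossover design: sulfasalazine 5 mg/kg iv bolus (water, pH 9–10) on day 0, then 20 mg/kg oral gavage (0.5% carboxymethyl cellulose in PBS, pH 7.4) on day 3. Arterial plasma collected 0–24 h. Sulfasalazine and sulfapyridine measured by LC-MS/MS; noncompartmental parameters; mean ± S.D., n = 4 to 8.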

[2] = Oral bioavailability in MRP2 knockout Sprague-Dawley rat at 20 mg/kg by LC-MS/MS analysis; settings: in vivo; how it was run: as §1
[3] = Volume of distribution at steady state in MRP2 knockout Sprague-Dawley rat at 5 mg/kg, iv by LC-MS/MS analysis; parameters: dose 5 mg/kg, route intravenous; settings: in vivo, read-out: Vdss; how it was run: as §1
[4] = Oral bioavailability in wild-type Wistar rat at 5 mg/kg by LC-MS/MS analysis; settings: in vivo
How it was run: (§2)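 Male Wistar wild-type rats and Mrp2-deficient TR⁻ rats with femoral artery and vein cannulas. Sulfasalazine given as an iv bolus (5 mg/kg, water at pH 9–10) and by oral gavage, each followed by arterial plasma sampling over 24 h. Sulfasalazine and sulfapyridine measured by LC-MS/MS; noncompartmental parameters; mean ± S.D., n = 3.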

[5] = Cmax in BCRP knockout Sprague-Dawley rat at 20 mg/kg, po by LC-MS/MS analysis; parameters: dose 20 mg/kg, route oral; settings: in vivo
How it was run: (§3)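 Male Sprague-Dawley knockout or age/weight-matched wild-type rats with femoral artery and vein cannulas. Crossover design: day 0 i.v. bolus 5 mg/kg sulfasalazine in water at pH 9–10, then day 3 gavage 20 mg/kg in 0.5% carboxymethyl cellulose/PBS pH 7.4. Arterial plasma was sampled to 24 h. Sulfasalazine and sulfapyridine were measured by LC-MS/MS (1–5000 ng/ml). Parameters are noncompartmental; n = 4–8, mean ± S.D.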

[6] = AUC (infinity) in MRP2 knockout Sprague-Dawley rat at 20 mg/kg, po by LC-MS/MS analysis; parameters: time infinity, dose 20 mg/kg, route oral; settings: plasma; how it was run: as §3
[7] = AUC (infinity) in MRP2 knockout Sprague-Dawley rat at 5 mg/kg, iv by LC-MS/MS analysis; parameters: time infinity, dose 5 mg/kg, route intravenous; settings: plasma; how it was run: as §3
[8] = Tmax in BCRP knockout Sprague-Dawley rat at 20 mg/kg, po by LC-MS/MS analysis; parameters: dose 20 mg/kg, route oral; settings: in vivo
How it was run: (§4)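 Male Sprague-Dawley rats (knockout or wild type, matched for age and weight) with femoral artery and vein cannulas, recovered ≥2 days. In an i.v./oral crossover with a 3-day washout, sulfasalazine was given by oral gavage at 20 mg/kg in 0.5% carboxymethyl cellulose/PBS pH 7.4. Arterial plasma was sampled 0–24 h and analysed by LC-MS/MS (1–5000 ng/ml). Noncompartmental analysis; n = 4 to 8.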

[9] = Half life in MRP2-deficient Wistar rat at 5 mg/kg, po by LC-MS/MS analysis; parameters: dose 5 mg/kg, route oral; settings: in vivo; how it was run: as §2
[10] = Cmax in MRP2 knockout Sprague-Dawley rat at 20 mg/kg, po by LC-MS/MS analysis; parameters: dose 20 mg/kg, route oral; settings: in vivo; how it was run: as §3
[11] = Volume of distribution at steady state in wild-type Sprague-Dawley rat at 5 mg/kg, iv by LC-MS/MS analysis; parameters: dose 5 mg/kg, route intravenous; settings: in vivo, read-out: Vdss; how it was run: as §1
[12] = Cmax in wild-type Wistar rat at 5 mg/kg, po by LC-MS/MS analysis; parameters: dose 5 mg/kg, route oral; settings: in vivo
[13] = Volume of distribution at steady state in wild-type Wistar rat at 5 mg/kg, iv by LC-MS/MS analysis; parameters: dose 5 mg/kg, route intravenous; settings: in vivo, read-out: Vdss; how it was run: as §2
[14] = Cmax in wild-type Sprague-Dawley rat at 20 mg/kg, po by LC-MS/MS analysis; parameters: dose 20 mg/kg, route oral; settings: in vivo; how it was run: as §3
[15] = AUC (infinity) in MDR1A knockout Sprague-Dawley rat at 5 mg/kg, iv by LC-MS/MS analysis; parameters: time infinity, dose 5 mg/kg, route intravenous; settings: plasma; how it was run: as §3
[16] = Clearance in wild-type Wistar rat at 5 mg/kg, iv by LC-MS/MS analysis; parameters: dose 5 mg/kg, route intravenous; settings: in vivo
How it was run: (§5)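 Male Wistar wild-type or Mrp2-deficient TR⁻ rats with femoral artery and vein cannulas. Sulfasalazine was given as a 5 mg/kg i.v. bolus and as a 20 mg/kg oral dose. Arterial plasma was sampled to 24 h and analysed for parent and sulfapyridine by LC-MS/MS. Noncompartmental parameters; n = 3, mean ± S.D.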

[17] = Tmax in MDR1A knockout Sprague-Dawley rat at 20 mg/kg, po by LC-MS/MS analysis; parameters: dose 20 mg/kg, route oral; settings: in vivo; how it was run: as §4
[18] = Clearance in MRP2 knockout Sprague-Dawley rat at 5 mg/kg, iv by LC-MS/MS analysis; parameters: dose 5 mg/kg, route intravenous; settings: in vivo; how it was run: as §3
[19] = Half life in wild-type Sprague-Dawley rat at 5 mg/kg, iv by LC-MS/MS analysis; parameters: dose 5 mg/kg, route intravenous; settings: in vivo; how it was run: as §1
[20] = Cmax in MDR1A knockout Sprague-Dawley rat at 20 mg/kg, po by LC-MS/MS analysis; parameters: dose 20 mg/kg, route oral; settings: in vivo; how it was run: as §3
[21] = AUC (infinity) in wild-type Wistar rat at 5 mg/kg, po by LC-MS/MS analysis; parameters: time infinity, dose 5 mg/kg, route oral; settings: plasma
[22] = Tmax in MRP2-deficient Wistar rat at 5 mg/kg, po by LC-MS/MS analysis; parameters: dose 5 mg/kg, route oral; settings: in vivo
[23] = Oral bioavailability in MDR1A knockout Sprague-Dawley rat at 20 mg/kg by LC-MS/MS analysis; settings: in vivo; how it was run: as §1
[24] = Oral bioavailability in BCRP knockout […]; settings: in vivo
[25] = Half life in wild-type Wistar rat at 5 mg/kg, iv by LC-MS/MS analysis; parameters: dose 5 mg/kg, route intravenous; settings: in vivo; how it was run: as §2
[26] = Cmax in MRP2-deficient Wistar rat at 5 mg/kg, po by LC-MS/MS analysis; parameters: dose 5 mg/kg, route oral; settings: in vivo
[27] = Oral bioavailability in wild-type Sprague-Dawley rat at 20 mg/kg by LC-MS/MS analysis; settings: in vivo; how it was run: as §1
[28] = AUC (infinity) in wild-type Wistar rat at 5 mg/kg, iv by LC-MS/MS analysis; parameters: time infinity, dose 5 mg/kg, route intravenous; settings: plasma; how it was run: as §5
[29] = Half life in MDR1A knockout Sprague-Dawley rat at 20 mg/kg, po by LC-MS/MS analysis; parameters: dose 20 mg/kg, route oral; settings: in vivo; how it was run: as §1
[30] = Clearance in wild-type Sprague-Dawley rat at 5 mg/kg, iv by LC-MS/MS analysis; parameters: dose 5 mg/kg, route intravenous; settings: in vivo; how it was run: as §3
[31] = AUC (infinity) in BCRP knockout Sprague-Dawley rat at 5 mg/kg, iv by LC-MS/MS analysis; parameters: time infinity, dose 5 mg/kg, route intravenous; settings: plasma; how it was run: as §3
[32] = Half life in MRP2 knockout Sprague-Dawley rat at 5 mg/kg, iv by LC-MS/MS analysis; parameters: dose 5 mg/kg, route intravenous; settings: in vivo; how it was run: as §1
[33] = Clearance in MDR1A knockout Sprague-Dawley rat at 5 mg/kg, iv by LC-MS/MS analysis; parameters: dose 5 mg/kg, route intravenous; settings: in vivo; how it was run: as §3
[34] = Volume of distribution at steady state in MRP2-deficient Wistar rat at 5 mg/kg, iv by LC-MS/MS analysis; parameters: dose 5 mg/kg, route intravenous; settings: in vivo, read-out: Vdss; how it was run: as §2
[35] = AUC (infinity) in MRP2-deficient Wistar rat at 5 mg/kg, po by LC-MS/MS analysis; parameters: time infinity, dose 5 mg/kg, route oral; settings: plasma
[36] = AUC (infinity) in MRP2-deficient Wistar rat at 5 mg/kg, iv by LC-MS/MS analysis; parameters: dose 5 mg/kg, route intravenous, time infinity; settings: plasma; how it was run: as §5
[37] = Tmax in MRP2 knockout Sprague-Dawley rat at 20 mg/kg, po by LC-MS/MS analysis; parameters: dose 20 mg/kg, route oral; settings: in vivo; how it was run: as §4

O=C(O)c1cc(/N=N/c2ccc(S(=O)(=O)Nc3ccccn3)cc2)ccc1O [SULFASALAZINE]
half-life [1]: 2.6 h
bioavailability [2]: 4%
Vd [3]: 1.3 L/kg
bioavailability [4]: 3.8%
Cmax [5]: 3870 ng/mL
AUC(0-inf) [6]: 635 ng·h/mL
AUC(0-inf) [7]: 4320 ng·h/mL
Tmax [8]: 0.6 h
half-life [9]: 2.3 h
Cmax [10]: 320 ng/mL
Vd [11]: 0.168 L/kg
Cmax [12]: 490 ng/mL
Vd [13]: 0.244 L/kg
Cmax [14]: 185 ng/mL
AUC(0-inf) [15]: 6260 ng·h/mL
clearance [16]: 6.8 mL/min/kg
Tmax [17]: 0.3 h
clearance [18]: 22 mL/min/kg
half-life [19]: 1.6 h
Cmax [20]: 213 ng/mL
AUC(0-inf) [21]: 1810 ng·h/mL
Tmax [22]: 0.25 h
bioavailability [23]: 2.8%
bioavailability [24]: 37%
half-life [25]: 1.5 h
Cmax [26]: 144 ng/mL
bioavailability [27]: 1.4%
AUC(0-inf) [28]: 12300 ng·h/mL
half-life [29]: 2.3 h
clearance [30]: 10.4 mL/min/kg
AUC(0-inf) [31]: 10700 ng·h/mL
half-life [32]: 4.3 h
clearance [33]: 13.5 mL/min/kg
Vd [34]: 0.839 L/kg
AUC(0-inf) [35]: 462 ng·h/mL
AUC(0-inf) [36]: 7730 ng·h/mL
Tmax [37]: 0.25 h
